This note sets out measurements from ChEMBL document CHEMBL1139340, “Synthesis, radiosynthesis, and biological evaluation of carbon-11 and fluorine-18 labeled reboxetine analogues: potential positron emission tomography radioligands for in vivo imaging of the norepinephrine transporter” (J Med Chem, 2009).

Molecules are shown by their SMILES. Some results are limits rather than exact numbers.

What is called Ki is the dissociation constant of the complex between target and ligand, obtained from inhibition or displacement. High values mean lower affinity, low ones higher affinity. By logD is commonly meant the decadic logarithm of the distribution of all forms, ionised or not, between an organic phase and buffer at a given pH.

The target of series [1] is Sodium-dependent dopamine transporter (Homo sapiens, UniProt Q01959). Kind of series: Displacement of [125I]RTI-55 from human DAT receptor expressed in canine kidney cells. It counts as cell-based. The gist of the method:
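Competition binding against [¹²⁵I]RTI-55 in canine kidney cells stably transfected with human DAT. Ki in nM, geometric mean ± SD of at least three separate experiments, each run in triplicate.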

For series [2], the species on record is Homo sapiens. Kind of series: Selectivity for human NET over human SERT. The method, boiled down:
(§1)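 Competition binding in stably transfected cells expressing human transporters: NET vs [3H]nisoxetine and SERT vs [3H]citalopram in HEK-293 cells; DAT vs [125I]RTI-55 in canine kidney cells. Ki as geometric mean of at least three experiments in triplicate; selectivity as ratio of SERT or DAT Ki to NET Ki.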

Series [3] in a line: Lipophilicity, log P at pH 7.4. It counts as physicochemical. The settings on record: buffer. The gist of the method: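 Radiotracer (~5–10 μCi) in 2 mL 1-octanol plus 2 mL 0.02 M sodium phosphate buffer, pH 7.4. Vortexed 10 min at room temperature, centrifuged 5 min. 0.5 mL of each layer gamma-counted and decay corrected. log P = log(octanol counts/buffer counts), done three times and averaged.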

Series [4] is filed under the species Homo sapiens. The experiment in a line: Selectivity for human NET over human DAT. The method, boiled down: as §1
Series [5] addresses Sodium-dependent noradrenaline transporter (Homo sapiens, UniProt P23975). The experiment in a line: Displacement of [3H]nisoxetine from human NET receptor expressed in HEK293 cells. Type of series: cell-based.
Series [6] has as its target Sodium-dependent serotonin transporter (Homo sapiens, UniProt P31645). Kind of series: Displacement of [3H]citalopram from human SERT receptor expressed in HEK293 cells. It counts as cell-based. The gist of the method: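 Competition binding against [³H]citalopram in HEK-293 cells stably transfected with human SERT. Ki in nM, geometric mean ± SD of at least three separate experiments, each run in triplicate.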
In general terms: Displacement assays read how much labelled ligand stays bound in the presence of the test substance.

Chain of Sodium-dependent dopamine transporter (Q01959 whole entry): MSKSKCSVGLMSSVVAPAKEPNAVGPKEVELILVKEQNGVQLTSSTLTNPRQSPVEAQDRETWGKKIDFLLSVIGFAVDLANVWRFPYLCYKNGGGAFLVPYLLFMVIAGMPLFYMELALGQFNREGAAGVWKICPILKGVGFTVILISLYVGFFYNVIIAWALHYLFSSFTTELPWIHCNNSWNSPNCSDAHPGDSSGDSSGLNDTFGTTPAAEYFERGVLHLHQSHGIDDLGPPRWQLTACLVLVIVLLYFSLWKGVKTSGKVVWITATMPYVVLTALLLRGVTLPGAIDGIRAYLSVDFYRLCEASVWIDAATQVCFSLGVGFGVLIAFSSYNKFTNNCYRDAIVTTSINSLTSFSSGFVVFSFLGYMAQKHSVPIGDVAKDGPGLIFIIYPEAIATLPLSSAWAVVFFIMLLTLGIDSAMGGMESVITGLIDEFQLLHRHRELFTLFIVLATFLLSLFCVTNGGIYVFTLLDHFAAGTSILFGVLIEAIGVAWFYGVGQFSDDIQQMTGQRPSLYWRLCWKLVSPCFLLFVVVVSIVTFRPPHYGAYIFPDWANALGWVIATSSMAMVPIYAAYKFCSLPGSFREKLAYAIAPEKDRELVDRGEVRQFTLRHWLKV
Chain of Sodium-dependent noradrenaline transporter (P23975 whole entry): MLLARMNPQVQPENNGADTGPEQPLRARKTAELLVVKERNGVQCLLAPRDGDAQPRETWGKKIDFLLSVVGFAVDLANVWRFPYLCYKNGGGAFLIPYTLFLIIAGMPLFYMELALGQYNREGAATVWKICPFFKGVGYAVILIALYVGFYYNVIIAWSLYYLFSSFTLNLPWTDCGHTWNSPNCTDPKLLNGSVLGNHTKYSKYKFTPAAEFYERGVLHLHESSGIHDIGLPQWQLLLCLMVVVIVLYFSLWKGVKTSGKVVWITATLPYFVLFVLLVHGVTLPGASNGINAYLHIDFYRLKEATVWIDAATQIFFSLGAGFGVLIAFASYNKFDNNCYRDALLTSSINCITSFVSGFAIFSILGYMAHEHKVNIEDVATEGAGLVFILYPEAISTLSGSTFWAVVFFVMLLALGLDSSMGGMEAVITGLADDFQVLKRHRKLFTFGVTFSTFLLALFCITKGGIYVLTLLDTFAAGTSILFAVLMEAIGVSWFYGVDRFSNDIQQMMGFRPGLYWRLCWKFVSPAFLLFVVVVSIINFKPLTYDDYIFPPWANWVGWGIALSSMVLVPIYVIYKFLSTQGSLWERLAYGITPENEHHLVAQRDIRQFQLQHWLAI
Chain of Sodium-dependent serotonin transporter (P31645 whole entry): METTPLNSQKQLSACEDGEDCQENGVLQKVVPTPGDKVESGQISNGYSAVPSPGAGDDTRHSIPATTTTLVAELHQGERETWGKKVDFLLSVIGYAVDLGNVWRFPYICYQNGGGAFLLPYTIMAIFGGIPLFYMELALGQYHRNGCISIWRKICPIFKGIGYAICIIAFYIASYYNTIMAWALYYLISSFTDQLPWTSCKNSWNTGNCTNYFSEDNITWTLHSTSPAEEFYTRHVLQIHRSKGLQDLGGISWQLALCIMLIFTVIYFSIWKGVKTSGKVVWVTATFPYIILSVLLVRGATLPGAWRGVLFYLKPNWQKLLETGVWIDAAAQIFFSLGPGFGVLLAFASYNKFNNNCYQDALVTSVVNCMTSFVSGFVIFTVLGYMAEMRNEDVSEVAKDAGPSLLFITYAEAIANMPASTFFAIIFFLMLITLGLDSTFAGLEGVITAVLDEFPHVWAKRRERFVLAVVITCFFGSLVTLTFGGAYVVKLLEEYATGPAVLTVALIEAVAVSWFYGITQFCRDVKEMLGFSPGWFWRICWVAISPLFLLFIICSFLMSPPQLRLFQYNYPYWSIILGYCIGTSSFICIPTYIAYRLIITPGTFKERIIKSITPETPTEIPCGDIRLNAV

Regarding `COc1ccccc1O[C@@H](c1ccccc1)[C@@H]1CNCCO1`, the Ki in series [1] is above 2000 nM. The Ratio Ki in the series listed under Homo sapiens [2] was found to be 195.
For `FCCCc1ccccc1O[C@@H](c1ccccc1)[C@@H]1CNCCO1`, the figures for the Ki in series [1], in series [5] and in series [6] were above 6000 nM, 3.68 nM and 463 nM, respectively. In addition, in series [3], the pH-dependent lipophilicity (logD) was 2.29. The Ratio Ki in the series listed under Homo sapiens [4] is above 2000; in the series filed under Homo sapiens [2] it was 126.
As for `FCCc1ccccc1O[C@@H](c1ccccc1)[C@@H]1CNCCO1`, the inhibition constant (Ki) in series [1] is above 6000 nM; in series [5], 3.14 nM; in series [6] it was 430 nM. Moreover, the logD in series [3] is 2. For the same compound, the figures for the Ratio Ki in the series filed under Homo sapiens [4] and in the series filed under Homo sapiens [2] were above 2000 and 137, respectively.
